Screens from PubChem.
GalR3 antag = GalR3 antagonists in HEK293 cells, primary screen, cell-based, fluorescence readout. HEK293 GalR3-CNG cAMP membrane potential fluorescence; galR3 body fused to GalR1 C-terminus. inhibition, % at 3 µM. 360,000 tested, 0.44% active;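 active = inhibition above the screen-wide average plus 3 SD, cut at about 13% in these data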;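 note: forskolin and galanin both at EC90 stimulate the cells; cAMP rise reported by CNG channel membrane potential dye signal; 0% = forskolin plus galanin with DMSO and 100% = forskolin alone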
Target sequence (O60755 1-299 limits assumed): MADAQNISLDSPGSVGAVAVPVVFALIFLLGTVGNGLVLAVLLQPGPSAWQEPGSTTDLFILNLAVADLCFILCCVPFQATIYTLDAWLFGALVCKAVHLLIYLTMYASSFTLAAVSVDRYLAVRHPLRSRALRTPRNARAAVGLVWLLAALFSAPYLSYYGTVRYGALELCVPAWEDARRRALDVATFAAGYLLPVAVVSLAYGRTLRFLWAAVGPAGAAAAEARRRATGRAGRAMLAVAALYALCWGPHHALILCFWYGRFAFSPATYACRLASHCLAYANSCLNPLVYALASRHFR
NR2E3 ag-1 = inhibitors of NR2E3-RetCOR corepressor binding, primary screen, NR2E3 agonist project, biochemical, TR-FRET, GST-NR2E3, biotin-RetCOR | Photoreceptor-specific nuclear receptor (Homo sapiens), Q9Y5X4 | 320,000 tested, 0.12% active | AID 2300, 2010 | inhibition of corepressor binding, % at 4.78 µM | 1536-well;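 active = percent inhibition above the cutoff of mean plus 3 SD of all tested compounds, set per screening campaign, cut at about 20% in these data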;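 note: 0% = DMSO wells and 100% = biotin wells as full block of FRET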
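Assay system: NR2E3–RetCOR corepressor complex. Quantity: 1.35 nM GST-NR2E3. Buffer or medium: pH 7.5 Tris-based buffer. Reagent: biotinylated RetCOR corepressor at 7 nM final. Schedule: 5 h at 4 °C. Detection: TR-FRET, emission read at 617 and 671 nm. Replicates: one well per compound, singlicate testing.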
MsrA inh = bovine MsrA enzyme inhibitors, primary screen, biochemical, absorbance, HTS; 360,000 tested, 0.75% active; inhibition, % at 15.5 µM; AID 651718, 2012; Methionine sulfoxide reductase A (Bos taurus); purified bovine MsrA, absorbance read-out; in the data active = inhibition above about 4.5%;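 note: 0% = vehicle wells with enzyme and 100% = reference inhibitor wells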
NR2E3 ag-2 = NR2E3 agonists in two-hybrid cells, primary screen, cell-based, luminescence, CHO-S, Gal4-NCOR/VP16-NR2E3; luciferase; inhibition of corepressor binding, % at 3.98 µM; 360,000 tested, 0.35% active; AID 602229, 2012;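 active = inhibition above the mean of all tested compounds plus 3 SD, cut at about 70% in these data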;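 note: 0% = DMSO with NR2E3 transfected cells and 100% = cells lacking NR2E3 construct; higher means lower luciferase signal from less NR2E3 corepressor binding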
NadD inh = inhibitors of S. aureus NadD, primary screen, biochemical, colorimetric, uHTS | Nicotinate-nucleotide adenylyltransferase NadD (Staphylococcus aureus N315) | AID 602399, 2012 | inhibition, % at 20 µM | 360,000 tested, 0.78% active | purified NadD enzyme, colorimetric absorbance read-out; in the data active = inhibition above about 26%
MsrA act = bovine MsrA enzyme activators, primary screen, biochemical, absorbance, HTS; purified bovine MsrA, absorbance read-out; activation, % at 10.6 µM; 360,000 tested, 0.3% active; AID 602163, 2012; in the data active = activation above about 7.5%;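 note: 0% = vehicle and 100% = reference activator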
NadD inh conf = inhibitors of S. aureus NadD, confirmation, biochemical, colorimetric, single concentration. 2,000 tested, 13% active. inhibition, % at 20 µM. AID 624309, 2012. purified S. aureus NadD, colorimetric enzyme assay. shares compounds with NadD inh; in the data active = inhibition mostly above about 42%, no sharp cut-off; inactive = mostly below about 42%
Active calls of the source: *; . = no result given. Most compounds without a hit are left out; they make up all but 2.5% or so of the library.

SMILES	GalR3 antag	NR2E3 ag-1	MsrA inh	NR2E3 ag-2	NadD inh	MsrA act	NadD inh conf
Nc1ncnc2oc(-c3ccco3)c(-c3ccco3)c12	-5	12	3	11	54*	-17	27
Cc1nc(N)sc1-c1csc(NCc2ccccc2)n1	-2	-2	1	-12	23	-2	.
O=C(NCc1ccco1)c1cccc2c1C(=O)c1ccc(/C=C/c3ccccc3)cc1S2(=O)=O	-5	.	3	-52	48*	-4	46*
O=C(NCc1nc2ccccc2[nH]1)C1=C[C@@H](c2csc3ccccc23)C[C@@H](OCc2ccc(CO)cc2)O1	-5	4	3	32	34*	-3	39
C[C@H]1CN=C(Nc2ccccc2)N1CC1CCCCC1	-2	6	-1	8	3	-2	.
Cc1cccc(N2CC(C(=O)Nc3nnc(SCCN4CCOCC4)s3)CC2=O)c1 (stereo not given)	0	0	0	-7	27*	-3	20
O=C(Nc1ccc(Oc2cccnc2)cc1)c1ccccc1Cl	-3	1	1	-45	-5	-4	.
Cc1nc(C(=O)NNC(=O)c2cccc(Cl)c2)c(C(F)(F)F)o1	-9	0	0	0	3	-4	.
OC(Cn1ccnc1)c1ccc(Cl)cc1Cl (stereo not given)	1	-1	-2	5	-3	-4	.
CC(=O)C1=NN(c2ccccc2)C(c2cccs2)N1c1ccccc1 (stereo not given)	.	3	.	.	.	.	.
O=C(/C=C/c1cccs1)Nc1ccc(N2CCOCC2)c(S(=O)(=O)Nc2cc(Cl)ccc2Cl)c1	4	2	0	0	34*	-11	16
COc1ccc2c(c1)N(C)/C(=C1/SC(=NCc3ccccc3)N(c3ccccc3)C1=O)S2	3	5	1	-8	31*	-1	17
COC(=O)c1ccc(/C=C/C(=O)OCC(=O)Nc2cc(C)on2)cc1	-7	.	0	-21	2	-3	.
CC(C)C(=O)Nc1nnc(Cc2ccccc2)s1	-1	3	-2	-18	-3	-5	.
COc1cccc(-c2nc(N3CCN(c4ccccc4)CC3)c3ccccc3n2)c1O	-3	1	0	-18	31*	-5	8
Cc1ccc(NS(=O)(=O)c2ccc(C)c(C(=O)N3CCOCC3)c2)cc1	0	0	0	-2	-1	-2	.
C=CCc1c(C)nc(C)nc1N/N=C/c1ccccc1O	-8	7	4	-12	-4	-10	.
CCOc1ccc(CCN2C(=O)C(=O)N([C@@H](Cc3ccc(O)cc3)CN3CCC[C@@H]3CN3C(=O)C(=O)NC[C@@H]3Cc3ccccc3)C[C@@H]2Cc2ccccc2)cc1	1	.	1	-15	29*	-7	43
C=CCN1C(=O)c2n[nH]c(COC)c2C1c1cccc(C(F)(F)F)c1 (stereo not given)	-6	.	0	.	.	.	.
CCc1ccc(C2CC(=O)N3CN(c4ccccc4)CSC3=C2C#N)cc1 (stereo not given)	.	7	2	-22	64*	0	21
COc1ccc(OC)c(/C=N/NC(=O)c2csc3ccccc23)c1	-2	2	1	-20	4	-3	.
O=C(Nc1cccc(Cl)c1)c1nc[nH]c1C(=O)NCCCCNC(=O)c1[nH]cnc1C(=O)Nc1cccc(Cl)c1	-3	.	0	-4	31*	1	5
Cn1c(-c2ccc(C=O)s2)nc2c3ccccc3c3ccccc3c21	2	-2	-1	-52	50*	1	11
O=c1c(N=Nc2ccccc2)c[nH]n1-c1ccccc1	-7	.	3	-80	-3	0	.
Cc1ccc(C(=O)OCC(=O)c2cc(C)n(CC3CCCO3)c2C)cc1 (stereo not given)	-6	-3	-1	-26	-8	-1	.
SMILES	GalR3 antag	NR2E3 ag-1	MsrA inh	NR2E3 ag-2	NadD inh	MsrA act	NadD inh conf
Cc1ccc(-n2[nH]c(C)c(/C=N/Nc3ccc([N+](=O)[O-])cc3[N+](=O)[O-])c2=O)cc1C	0	-1	3	-2	37*	-8	12
CCOC(=O)N1CCN(C(=O)CSCc2ccc(Cl)cc2)CC1	-3	2	0	-29	-3	-2	.
Cc1cc(C)cc(N(CC(=O)NCc2ccco2)C(=O)c2snc(C(N)=O)c2N)c1	-4	3	2	-4	5	-6	.
CCOc1ccc(C(=O)Nc2cc(-c3nc4ccccc4[nH]3)ccc2C)cc1[N+](=O)[O-]	-1	2	1	19	12	-9	.
Cc1cc(C(=O)CSc2nc3ccc(Cl)cc3[nH]2)c(C)n1C	10	0	0	-12	34*	-4	41
COC(=O)[C@]12C[C@H](CC(=O)NCC3CCCCC3)C(=O)N(CCC3=CCCCC3)C1=C[C@H](COCc1ccccc1)O[C@@H]2C	-5	.	0	.	.	.	.
C=CCn1c(SCC(=O)NCCO)nc2sc(C)c(C)c2c1=O	-1	4	1	0	-1	-7	.
CCN(CC)S(=O)(=O)c1cc(NC(=O)COC(=O)c2ccc(NC(=O)CC#N)cc2)ccc1C	-3	0	-1	3	33*	4	14
CC(=O)c1cccc(NC(=O)C2C3C=CC(C3=C(c3ccccc3)c3ccccc3)C2C(=O)O)c1 (stereo not given)	-3	2	1	-15	37*	-2	50*
O=C(Nc1cccc(S(=O)(=O)NC2=NCCCCC2)c1)c1cc(-c2ccco2)nc2ccccc12	3	6	2	2	46*	-3	59*
Cc1c(C(=O)N2CC3(CC(c4cccc(NC(=O)CC(c5ccccc5)c5ccccc5)c4)=NO3)C[C@@H]2C(N)=O)cc([N+](=O)[O-])cc1[N+](=O)[O-] (stereo not given in full)	-8	-1	0	-34	30*	-3	48*
COc1ccccc1-n1c(SCC(=O)c2ccc(O)cc2O)nc2cc([N+](=O)[O-])ccc21	-3	-1	4	9	49*	-2	39
